Reference: ChEMBL document CHEMBL5705894, “SB1518, a novel macrocyclic pyrimidine-based JAK2 inhibitor for the treatment of myeloid and lymphoid malignancies” (Leukemia, 2011)
Calls of active or inactive are those of the source. The rule behind the calls is not given here.

Tests used:
[1] = tested on: Tyrosine-protein kinase JAK2 (Mus musculus), Q62120 [V617F]; assay: Inhibition of JAK2 V617F mutant transfected in mouse BaF3 cells assessed as increased JAK2 phosphorylation at Y1007/8 at 8 to 1000 nM incubated for 3 hrs by Western blotting analysis; format: cell-based; settings: dose 8-1000 nM
[2] = tested on: Tyrosine-protein kinase JAK2 (Mus musculus), Q62120 [V617F]; assay: Inhibition of JAK2 V617F mutant expressed in mouse BaF3 cells assessed as reduction of STAT5 phosphorylation at Y694 by Western blotting analysis; format: cell-based
[3] = tested on: SET-2; assay: Induction of apoptosis in human SET2 cells assessed as activation of caspase-3/7 incubated for 16 hrs; format: functional, cell-based
Summary of the method: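 SET-2 and Karpas 1106P cells were exposed to graded drug concentrations for 16 h. Apoptosis was read as caspase-3/7 activation.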

[4] = tested on: SET-2; assay: Induction of cell cycle arrest in human SET2 cells expressing JAK2 V617F mutant assessed as accumulation of cells at G0/1 phase incubated for 24 hrs by PI staining based flow cytometry; format: functional
Summary of the method: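 Cells were fixed in 70% ice-cold ethanol and stained with propidium iodide, then analysed by flow cytometry for cell-cycle distribution.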

[5] = tested on: KATO III stomach cancer cell line; assay: Antiproliferative activity against human KATO III stomach cancer cell line assessed as inhibition of cell viability incubated for 48 hrs by CellTiterGlo assay; format: functional, cell-based
Summary of the method: (§1)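 Cells seeded at 30–50% confluency in 96-well plates, then treated the next day in triplicate at up to 10 μM for 48 h. Viability read by CellTiter-Glo luminescence. IC50 taken from fitted dose–response curves.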

[6] = tested on: MKN-7; assay: Antiproliferative activity against human MKN-7 cells assessed as inhibition of cell viability incubated for 48 hrs by CellTiterGlo assay; format: functional, cell-based; settings: MKN-7, 48 h; summary of the method: as §1
[7] = tested on: SNU-475; assay: Antiproliferative activity against human SNU-475 cells assessed as inhibition of cell viability incubated for 48 hrs by CellTiterGlo assay; format: functional, cell-based; settings: SNU-475, 48 h; summary of the method: as §1
[8] = tested on: HCT-116; assay: Antiproliferative activity against human HCT-116 cells assessed as inhibition of cell viability incubated for 48 hrs by CellTiterGlo assay; format: functional, cell-based; settings: HCT-116, 48 h; summary of the method: as §1
[9] = tested on: A549; assay: Antiproliferative activity against human A549 cells assessed as inhibition of cell viability incubated for 48 hrs by CellTiterGlo assay; format: functional, cell-based; settings: A549, 48 h; summary of the method: as §1
[10] = tested on: LNCaP; assay: Antiproliferative activity against human LNCaP cells assessed as inhibition of cell viability incubated for 48 hrs by CellTiterGlo assay; format: functional, cell-based; summary of the method: as §1
[11] = tested on: PC-3; assay: Antiproliferative activity against human PC-3 cells assessed as inhibition of cell viability incubated for 48 hrs by CellTiterGlo assay; format: functional, cell-based; settings: PC-3, 48 h; summary of the method: as §1
[12] = tested on: U-266; assay: Antiproliferative activity against human U-266 cells assessed as inhibition of cell viability incubated for 48 hrs by CellTiterGlo assay; format: functional, cell-based; settings: U-266, 48 h; summary of the method: as §1
[13] = tested on: Karpas-1106P; assay: Antiproliferative activity against human KARPAS-1106P cells harboring JAK2 assessed as inhibition of cell viability incubated for 48 hrs by CellTiterGlo assay; format: functional, cell-based; summary of the method: as §1
[14] = tested on: MOLM-13; assay: Antiproliferative activity against human MOLM-13 cells harboring FLT3-ITD mutant assessed as inhibition of cell viability incubated for 48 hrs by CellTiterGlo assay; format: functional, cell-based; settings: MOLM-13, 48 h; summary of the method: as §1
[15] = tested on: Mus musculus; assay: In vivo inhibition of JAK2 V617F mutant in SCID Beige mouse xenografted with human SET2 cells assessed as increased JAK2 phosphorylation at Y1007/8 by immunoblotting analysis; format: functional, organism-based; settings: dose 75-150 mg/kg, route po
Summary of the method: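 Subcutaneous SET-2 tumors in SCID beige mice. Single oral doses of 75 or 150 mg/kg were given at about 300 mm3 tumor size; in the chronic arm, dosing ran for 18 days. Tumors were collected 3 h post-dose, lysed, and immunoblotted for pJAK2 (Y1007/8) and pSTAT5.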

[16] = Cytotoxicity against human EPC cells derived from polycythemia vera patients assessed as inhibition of cell viability incubated for 48 hrs by CellTiterGlo assay; format: toxicity, cell-based
Summary of the method: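 Erythroid progenitors expanded from PBMCs of PV patients or normal volunteers using a 2-step protocol. On day 12 of expansion, cells were exposed to compound for 48 h and viability was read by CellTiter-Glo. Day-12 cells were phenotyped by CD71/CD235A flow staining.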

[17] = Induction of apoptosis in human EPC cells derived from polycythemia vera patients assessed as activation of caspase-3/7 level incubated for 16 hrs; format: toxicity, cell-based; settings: Homo sapiens, EPC
[18] = In vivo inhibition of JAK2 V617F mutant in athymic BALB/c nude mouse xenografted with mouse BaF3 cells administered for 24 hrs; format: functional
[19] = target: Tyrosine-protein kinase JAK2 (Homo sapiens) (UniProt O60674); settings: HEK-293T, dose 8-1000 nM, time 3.0 hrs
[20] = target: Tyrosine-protein kinase JAK2 (Homo sapiens) (UniProt O60674); settings: Jurkat, dose 8-1000 nM, time 3.0 hrs
[21] = tested on: Tyrosine-protein kinase JAK2 (Homo sapiens), O60674 [V617F]; settings: HEL 92.1.7, dose 8-1000 nM, time 3.0 hrs
[22] = tested on: Tyrosine-protein kinase JAK2 (Homo sapiens), O60674 [V617F]; settings: HEL 92.1.7, dose 1000.0 nM, time 3.0 hrs
[23] = tested on: Tyrosine-protein kinase JAK2 (Homo sapiens), O60674 [V617F]; settings: SET2, dose 1000.0 nM, time 3.0 hrs
[24] = tested on: Tyrosine-protein kinase JAK2 (Homo sapiens), O60674 [V617F]; settings: HEL 92.1.7, dose 8-1000 nM, time 3.0 hrs; remark: listed apart in the source
[25] = tested on: Tyrosine-protein kinase JAK2 (Homo sapiens), O60674 [V617F]; settings: HEL 92.1.7, dose 8-1000 nM, time 3.0 hrs; remark: listed apart in the source
[26] = tested on: Tyrosine-protein kinase JAK2 (Homo sapiens), O60674 [V617F]; settings: SET2, dose 8-1000 nM, time 3.0 hrs

Chain of Tyrosine-protein kinase JAK2 (Homo sapiens), O60674 [V617F] (O60674 whole entry V617F): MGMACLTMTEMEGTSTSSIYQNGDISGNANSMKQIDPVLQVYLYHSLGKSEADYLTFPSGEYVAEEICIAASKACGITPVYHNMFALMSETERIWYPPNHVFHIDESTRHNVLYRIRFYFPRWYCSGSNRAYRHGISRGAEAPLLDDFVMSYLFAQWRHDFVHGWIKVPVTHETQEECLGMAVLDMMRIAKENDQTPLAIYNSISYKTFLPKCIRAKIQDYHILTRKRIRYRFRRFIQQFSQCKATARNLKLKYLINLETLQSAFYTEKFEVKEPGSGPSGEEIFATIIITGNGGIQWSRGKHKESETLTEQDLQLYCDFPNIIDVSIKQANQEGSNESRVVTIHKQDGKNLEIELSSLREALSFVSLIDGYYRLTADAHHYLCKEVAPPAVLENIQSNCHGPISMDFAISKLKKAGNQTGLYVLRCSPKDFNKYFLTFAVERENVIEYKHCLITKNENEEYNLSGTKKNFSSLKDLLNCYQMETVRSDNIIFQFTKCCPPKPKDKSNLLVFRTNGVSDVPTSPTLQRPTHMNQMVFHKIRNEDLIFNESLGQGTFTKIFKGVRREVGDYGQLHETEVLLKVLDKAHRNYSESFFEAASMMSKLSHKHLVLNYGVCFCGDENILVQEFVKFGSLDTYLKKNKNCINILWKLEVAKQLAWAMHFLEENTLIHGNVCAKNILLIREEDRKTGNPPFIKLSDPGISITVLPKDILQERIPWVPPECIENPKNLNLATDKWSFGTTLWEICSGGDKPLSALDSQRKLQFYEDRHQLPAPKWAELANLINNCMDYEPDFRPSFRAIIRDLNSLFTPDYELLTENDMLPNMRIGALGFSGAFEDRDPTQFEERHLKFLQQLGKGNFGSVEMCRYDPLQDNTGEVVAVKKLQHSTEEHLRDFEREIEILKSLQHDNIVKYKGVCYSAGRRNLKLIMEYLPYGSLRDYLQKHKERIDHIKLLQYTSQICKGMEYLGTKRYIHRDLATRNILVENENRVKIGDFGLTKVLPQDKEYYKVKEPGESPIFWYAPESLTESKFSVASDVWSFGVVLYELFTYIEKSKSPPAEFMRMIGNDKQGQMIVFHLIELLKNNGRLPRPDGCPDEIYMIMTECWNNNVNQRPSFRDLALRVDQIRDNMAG
Chain of Tyrosine-protein kinase JAK2 (Homo sapiens) (O60674 whole entry): as the sequence (O60674 whole entry V617F) above, with F617V counted along it
Chain of Tyrosine-protein kinase JAK2 (Mus musculus), Q62120 [V617F] (Q62120 as listed by the source): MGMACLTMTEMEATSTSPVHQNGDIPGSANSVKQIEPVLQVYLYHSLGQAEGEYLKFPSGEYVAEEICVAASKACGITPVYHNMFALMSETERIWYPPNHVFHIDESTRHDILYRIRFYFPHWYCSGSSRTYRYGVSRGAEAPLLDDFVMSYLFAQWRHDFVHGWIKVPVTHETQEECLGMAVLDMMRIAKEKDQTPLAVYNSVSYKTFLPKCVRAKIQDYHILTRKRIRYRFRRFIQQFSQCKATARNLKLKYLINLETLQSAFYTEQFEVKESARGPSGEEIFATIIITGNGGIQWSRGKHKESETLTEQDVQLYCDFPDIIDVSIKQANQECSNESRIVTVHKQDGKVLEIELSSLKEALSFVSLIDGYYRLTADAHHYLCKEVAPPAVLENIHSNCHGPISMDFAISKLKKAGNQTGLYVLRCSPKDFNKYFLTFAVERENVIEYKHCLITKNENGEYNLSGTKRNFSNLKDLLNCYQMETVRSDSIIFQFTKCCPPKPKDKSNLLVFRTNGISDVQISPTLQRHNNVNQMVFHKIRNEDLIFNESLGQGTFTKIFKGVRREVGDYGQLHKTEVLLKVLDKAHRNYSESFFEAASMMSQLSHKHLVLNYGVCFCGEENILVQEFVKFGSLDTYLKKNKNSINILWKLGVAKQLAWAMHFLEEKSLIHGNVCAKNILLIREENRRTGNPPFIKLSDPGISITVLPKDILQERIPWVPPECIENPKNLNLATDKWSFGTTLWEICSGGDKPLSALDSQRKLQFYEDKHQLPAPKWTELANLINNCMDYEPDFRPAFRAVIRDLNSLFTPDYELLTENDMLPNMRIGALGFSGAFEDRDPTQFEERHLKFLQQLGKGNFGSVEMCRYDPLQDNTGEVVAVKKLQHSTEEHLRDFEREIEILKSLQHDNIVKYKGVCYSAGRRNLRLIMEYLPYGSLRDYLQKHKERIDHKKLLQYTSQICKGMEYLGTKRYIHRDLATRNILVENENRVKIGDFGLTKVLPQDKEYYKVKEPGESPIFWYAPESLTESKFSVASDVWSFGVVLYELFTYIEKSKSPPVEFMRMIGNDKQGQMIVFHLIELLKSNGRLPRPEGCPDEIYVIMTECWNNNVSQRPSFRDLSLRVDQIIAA

- inhibition [1]: Active
- inhibition [2]: Active
- EC50 ([3]; SET-2, 16 h): 571 nM
- IC50 [5]: 2060 nM
- IC50 [6]: 2040 nM
- IC50 [7]: 2440 nM
- IC50 [8]: 1690 nM
- IC50 [9]: 2550 nM
- IC50 [10]: 917 nM
- IC50 [11]: 770 nM
- IC50 [13]: 348 nM
- IC50 [14]: 67 nM
- inhibition [19]: Dose-Dependent Effect
- inhibition [20]: Active
- inhibition [21]: Active
- inhibition [22]: Active
- inhibition [23]: Active
- inhibition [24]: Dose-Dependent Effect
- inhibition [25]: Dose-Dependent Effect
- inhibition [26]: Dose-Dependent Effect
Structure (SMILES): C1=N/C2=N/c3ccc(OCCN4CCCC4)c(c3)COC/C=C/COCc3cccc(c3)C(=C1)N2 [PACRITINIB]
- Activity [3]: Dose-Dependent Effect
- Activity [4]: Dose-Dependent Effect
- IC50 [12]: 1350 nM
- Activity [15]: Dose-Dependent Effect
- IC50 [16]: 260 nM
- EC50 [17]: 224 nM
- FIC50 [18]: 0.019 µM
